Data from ChEMBL document CHEMBL1687776, “Origin and molecular evolution of the determinant of methicillin resistance in staphylococci” (2010).
Values after ≈ are worked out from the molar mass of the structure shown.

Tested on: Staphylococcus vitulinus
Test: Antibacterial activity against mecA-negative Staphylococcus vitulinus SVMN03 by agar dilution method
Type: functional
Details: Mammaliicoccus vitulinus
Procedure, shortened: (§1)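 MIC by agar dilution on Mueller-Hinton agar following CLSI guidelines. Resistance was assigned using CLSI breakpoints. Agents tested were oxacillin, ampicillin, ceftizoxime, ceftriaxone and cefoxitin. Strains were from animal or food sources and identified by hsp60 and/or sodA sequencing. mecA absence was assessed by PCR with degenerate primers for mecA and its homologues.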

SMILES	MIC
CC1(C)S[C@@H]2[C@H](NC(=O)[C@H](N)c3ccccc3)C(=O)N2[C@H]1C(=O)O [AMPICILLIN]	< 0.063 µg/mL

Tested on: Staphylococcus vitulinus
Test: Antibacterial activity against methicillin-resistant mecA-positive Staphylococcus vitulinus SVMP04 by agar dilution method
Type: functional
Details: Mammaliicoccus vitulinus
Procedure, shortened: (§2)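 MIC by agar dilution on Mueller-Hinton agar per CLSI guidance; resistance judged against CLSI breakpoints. Strains were animal or food isolates (type strains for S. sciuri subspecies), typed by hsp60 and/or sodA sequencing; mecA homologue carriage checked by PCR with degenerate primers. Agents tested: oxacillin, ampicillin, ceftizoxime, ceftriaxone, cefoxitin.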

SMILES	MIC
CC1(C)S[C@@H]2[C@H](NC(=O)[C@H](N)c3ccccc3)C(=O)N2[C@H]1C(=O)O [AMPICILLIN]	< 0.063 µg/mL

Tested on: Staphylococcus vitulinus
Test: Antibacterial activity against mecA-negative Staphylococcus vitulinus SVMN01 (ATCC 51145T) by agar dilution method
Type: functional
Details: Mammaliicoccus vitulinus
Procedure, shortened: as §1

SMILES	MIC
CC1(C)S[C@@H]2[C@H](NC(=O)[C@H](N)c3ccccc3)C(=O)N2[C@H]1C(=O)O [AMPICILLIN]	0.125 µg/mL (≈ 0.358 µM)

Tested on: Mammaliicoccus lentus
Test: Antibacterial activity against mecA-negative Staphylococcus lentus ATCC 29070T by agar dilution method
Type: functional
Details: not given
Procedure, shortened: as §1

SMILES	MIC
CC1(C)S[C@@H]2[C@H](NC(=O)[C@H](N)c3ccccc3)C(=O)N2[C@H]1C(=O)O [AMPICILLIN]	< 0.063 µg/mL

Tested on: Staphylococcus vitulinus
Test: Antibacterial activity against mecA-negative Staphylococcus vitulinus SVMN10 by agar dilution method
Type: functional
Details: Mammaliicoccus vitulinus
Procedure, shortened: as §1

SMILES	MIC
CC1(C)S[C@@H]2[C@H](NC(=O)[C@H](N)c3ccccc3)C(=O)N2[C@H]1C(=O)O [AMPICILLIN]	< 0.063 µg/mL

Tested on: Staphylococcus fleurettii
Test: Antibacterial activity against methicillin-resistant mecA-positive Staphylococcus fleurettii SFMP03 by agar dilution method
Type: functional
Details: Mammaliicoccus fleurettii
Procedure, shortened: as §2

SMILES	MIC
CC1(C)S[C@@H]2[C@H](NC(=O)[C@H](N)c3ccccc3)C(=O)N2[C@H]1C(=O)O [AMPICILLIN]	1 µg/mL (≈ 2.86 µM)

Tested on: Staphylococcus fleurettii
Test: Antibacterial activity against mecA-negative Staphylococcus fleurettii SFMN02 by agar dilution method
Type: functional
Details: Mammaliicoccus fleurettii
Procedure, shortened: as §1

SMILES	MIC
CC1(C)S[C@@H]2[C@H](NC(=O)[C@H](N)c3ccccc3)C(=O)N2[C@H]1C(=O)O [AMPICILLIN]	0.125 µg/mL (≈ 0.358 µM)

Tested on: Staphylococcus vitulinus
Test: Antibacterial activity against methicillin-resistant mecA-positive Staphylococcus vitulinus SVMP05 by agar dilution method
Type: functional
Details: Mammaliicoccus vitulinus
Procedure, shortened: as §2

SMILES	MIC
CC1(C)S[C@@H]2[C@H](NC(=O)[C@H](N)c3ccccc3)C(=O)N2[C@H]1C(=O)O [AMPICILLIN]	< 0.063 µg/mL

Tested on: Staphylococcus vitulinus
Test: Antibacterial activity against mecA-negative Staphylococcus vitulinus SVMN02 by agar dilution method
Type: functional
Details: Mammaliicoccus vitulinus
Procedure, shortened: as §2

SMILES	MIC
CC1(C)S[C@@H]2[C@H](NC(=O)[C@H](N)c3ccccc3)C(=O)N2[C@H]1C(=O)O [AMPICILLIN]	< 0.063 µg/mL

Tested on: Staphylococcus vitulinus
Test: Antibacterial activity against mecA-negative Staphylococcus vitulinus SVMN13 by agar dilution method
Type: functional
Details: Mammaliicoccus vitulinus
Procedure, shortened: as §1

SMILES	MIC
CC1(C)S[C@@H]2[C@H](NC(=O)[C@H](N)c3ccccc3)C(=O)N2[C@H]1C(=O)O [AMPICILLIN]	< 0.063 µg/mL

Tested on: Staphylococcus vitulinus
Test: Antibacterial activity against methicillin-resistant mecA-positive Staphylococcus vitulinus SVMP03 by agar dilution method
Type: functional
Details: Mammaliicoccus vitulinus
Procedure, shortened: as §2

SMILES	MIC
CC1(C)S[C@@H]2[C@H](NC(=O)[C@H](N)c3ccccc3)C(=O)N2[C@H]1C(=O)O [AMPICILLIN]	< 0.063 µg/mL

Tested on: Staphylococcus vitulinus
Test: Antibacterial activity against mecA-negative Staphylococcus vitulinus SVMN07 by agar dilution method
Type: functional
Details: Mammaliicoccus vitulinus
Procedure, shortened: as §2

SMILES	MIC
CC1(C)S[C@@H]2[C@H](NC(=O)[C@H](N)c3ccccc3)C(=O)N2[C@H]1C(=O)O [AMPICILLIN]	< 0.063 µg/mL

Tested on: Staphylococcus vitulinus
Test: Antibacterial activity against mecA-negative Staphylococcus vitulinus SVMN05 by agar dilution method
Type: functional
Details: Mammaliicoccus vitulinus
Procedure, shortened: as §2

SMILES	MIC
CC1(C)S[C@@H]2[C@H](NC(=O)[C@H](N)c3ccccc3)C(=O)N2[C@H]1C(=O)O [AMPICILLIN]	< 0.063 µg/mL

Tested on: Staphylococcus vitulinus
Test: Antibacterial activity against mecA-negative Staphylococcus vitulinus SVMN14 by agar dilution method
Type: functional
Details: Mammaliicoccus vitulinus
Procedure, shortened: as §2

SMILES	MIC
CC1(C)S[C@@H]2[C@H](NC(=O)[C@H](N)c3ccccc3)C(=O)N2[C@H]1C(=O)O [AMPICILLIN]	< 0.063 µg/mL

Tested on: Staphylococcus fleurettii
Test: Antibacterial activity against methicillin-resistant mecA-positive Staphylococcus fleurettii SFMP04 by agar dilution method
Type: functional
Details: Mammaliicoccus fleurettii
Procedure, shortened: as §2

SMILES	MIC
CC1(C)S[C@@H]2[C@H](NC(=O)[C@H](N)c3ccccc3)C(=O)N2[C@H]1C(=O)O [AMPICILLIN]	1 µg/mL (≈ 2.86 µM)

Tested on: Staphylococcus vitulinus
Test: Antibacterial activity against methicillin-resistant mecA-positive Staphylococcus vitulinus SVMP01 by agar dilution method
Type: functional
Details: Mammaliicoccus vitulinus
Procedure, shortened: as §2

SMILES	MIC
CC1(C)S[C@@H]2[C@H](NC(=O)[C@H](N)c3ccccc3)C(=O)N2[C@H]1C(=O)O [AMPICILLIN]	< 0.063 µg/mL

Tested on: not listed separately
Test: Antibacterial activity against mecA-positive Staphylococcus sciuri subsp. carnaticus ATCC 700058T by agar dilution method
Details: Mammaliicoccus sciuri

SMILES	MIC
CC1(C)S[C@@H]2[C@H](NC(=O)[C@H](N)c3ccccc3)C(=O)N2[C@H]1C(=O)O [AMPICILLIN]	0.125 µg/mL (≈ 0.358 µM)
